Test results taken from ChEMBL document CHEMBL1127630, “New dual inhibitors of neutral endopeptidase and angiotensin-converting enzyme: rational design, bioavailability, and pharmacological responses in experimental hypertension” (J Med Chem, 1994).

Columns and labels:
[1] = target: T1, Angiotensin-converting enzyme (Mus musculus) (UniProt P09470); experiment: (§1) In vivo inhibition of lung Angiotensin I converting enzyme in mouse at a dose of 2.6*10e-5 mol/kg after 60 min oral administration; format: organism-based
T1 sequence (whole entry): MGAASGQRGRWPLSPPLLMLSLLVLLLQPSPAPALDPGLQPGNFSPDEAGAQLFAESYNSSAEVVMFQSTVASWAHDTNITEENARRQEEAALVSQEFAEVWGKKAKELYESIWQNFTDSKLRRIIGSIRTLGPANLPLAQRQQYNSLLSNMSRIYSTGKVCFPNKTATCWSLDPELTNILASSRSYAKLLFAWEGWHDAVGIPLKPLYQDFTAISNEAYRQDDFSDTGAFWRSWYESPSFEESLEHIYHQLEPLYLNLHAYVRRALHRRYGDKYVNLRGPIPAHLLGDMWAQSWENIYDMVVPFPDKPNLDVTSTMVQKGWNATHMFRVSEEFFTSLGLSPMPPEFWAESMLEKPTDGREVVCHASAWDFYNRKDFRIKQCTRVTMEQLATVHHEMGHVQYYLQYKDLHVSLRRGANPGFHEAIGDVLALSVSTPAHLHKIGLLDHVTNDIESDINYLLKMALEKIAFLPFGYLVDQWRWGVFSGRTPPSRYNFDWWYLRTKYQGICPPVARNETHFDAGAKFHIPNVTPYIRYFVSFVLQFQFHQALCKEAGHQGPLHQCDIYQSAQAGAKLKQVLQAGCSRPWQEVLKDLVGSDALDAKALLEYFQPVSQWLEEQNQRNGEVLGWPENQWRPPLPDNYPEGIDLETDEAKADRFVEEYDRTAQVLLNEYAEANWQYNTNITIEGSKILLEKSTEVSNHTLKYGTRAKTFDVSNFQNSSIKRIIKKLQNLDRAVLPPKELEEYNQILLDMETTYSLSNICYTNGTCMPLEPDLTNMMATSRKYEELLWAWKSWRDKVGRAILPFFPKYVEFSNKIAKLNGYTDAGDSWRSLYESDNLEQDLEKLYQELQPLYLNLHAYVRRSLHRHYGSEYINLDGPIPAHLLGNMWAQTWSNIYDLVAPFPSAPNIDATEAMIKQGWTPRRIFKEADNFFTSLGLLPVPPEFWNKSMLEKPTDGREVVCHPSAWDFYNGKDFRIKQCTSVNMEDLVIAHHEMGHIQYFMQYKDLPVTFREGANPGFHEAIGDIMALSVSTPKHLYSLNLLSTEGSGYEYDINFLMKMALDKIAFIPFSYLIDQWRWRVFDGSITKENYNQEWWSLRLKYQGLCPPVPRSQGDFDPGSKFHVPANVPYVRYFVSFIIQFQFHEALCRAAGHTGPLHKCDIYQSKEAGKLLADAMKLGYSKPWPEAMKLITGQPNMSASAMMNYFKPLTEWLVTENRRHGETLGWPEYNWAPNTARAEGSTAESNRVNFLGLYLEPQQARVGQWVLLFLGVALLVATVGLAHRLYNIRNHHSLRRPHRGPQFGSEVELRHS
Summary of the method: (§2)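 Prescreen in mice: single oral dose of 2.6 X 10-5 mol/kg of prodrug (thioacetyl and benzyl ester protected, tested as stereoisomer mixtures). Inhibition of binding of a tritiated ACE probe to lung measured 20 and 60 min after dosing. Mean ± SEM of three experiments, three mice each.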

[2] = target: T1, Angiotensin-converting enzyme (Mus musculus); experiment: Inhibition of lung Angiotensin Converting Enzyme (ACE) in mouse at a dose of 2.6*10e-5 mol/kg after 20 min oral administration; summary of the method: as §2
Mus musculus [3] = experiment: In vivo inhibition of lung ACE was observed at 60 min after oral administration; format: functional; parameters: concentration or dose not given beside the values
[4] = target: T1, Angiotensin-converting enzyme (Mus musculus); experiment: In vivo inhibition of lung ACE was observed at 240 min after oral administration of the compound; format: functional, organism-based; parameters: concentration or dose not given beside the values
[5] = target: T2, Neprilysin (Mus musculus) (UniProt Q61391); experiment: Inhibition of Neutral Endopeptidase activity was measured by using the displacement of [3H]HACBOGly from mouse kidney after 4 hr oral administration; parameters: scale not given: the % may be the effect or the level left
T2 sequence (whole entry): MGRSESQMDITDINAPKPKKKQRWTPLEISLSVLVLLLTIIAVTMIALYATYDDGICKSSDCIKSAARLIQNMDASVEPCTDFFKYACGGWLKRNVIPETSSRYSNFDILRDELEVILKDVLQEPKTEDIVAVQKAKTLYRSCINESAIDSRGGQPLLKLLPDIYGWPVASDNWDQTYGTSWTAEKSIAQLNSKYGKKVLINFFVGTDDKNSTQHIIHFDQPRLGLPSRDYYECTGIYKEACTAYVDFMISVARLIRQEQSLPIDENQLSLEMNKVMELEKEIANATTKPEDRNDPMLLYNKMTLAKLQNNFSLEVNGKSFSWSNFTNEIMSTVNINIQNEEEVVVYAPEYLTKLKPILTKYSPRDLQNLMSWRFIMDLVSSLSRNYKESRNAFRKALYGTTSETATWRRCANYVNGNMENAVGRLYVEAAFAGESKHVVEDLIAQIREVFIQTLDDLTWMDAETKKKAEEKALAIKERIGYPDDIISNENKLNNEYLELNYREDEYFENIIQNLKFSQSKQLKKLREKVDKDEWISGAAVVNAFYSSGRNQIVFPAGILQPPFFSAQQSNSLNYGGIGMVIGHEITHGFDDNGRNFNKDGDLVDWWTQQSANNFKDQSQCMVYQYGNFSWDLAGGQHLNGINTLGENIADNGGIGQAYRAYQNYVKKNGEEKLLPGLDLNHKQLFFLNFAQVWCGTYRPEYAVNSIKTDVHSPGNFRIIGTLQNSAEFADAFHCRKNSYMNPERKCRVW
Summary of the method: (§3)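 Mice dosed orally at 2.6 X 10-6 mol/kg in 10% ethanol/10% cremophor/80% water. [3H]HACBOGly (1 uCi) injected iv at intervals after dosing. Kidneys taken 15 min later, homogenized in 50 mM Tris-HCl pH 7.4 at 4 °C and filtered, radioactivity counted. Inhibition expressed as percent displacement versus control. Nonspecific binding defined with coinjected retrothiorphan (10.000 eq).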

[6] = target: T1, Angiotensin-converting enzyme (Mus musculus); experiment: In vivo inhibition of lung ACE was observed at 120 min after oral administration of the compound; format: functional, organism-based; parameters: concentration or dose not given beside the values
[7] = target: T2, Neprilysin (Mus musculus); experiment: Inhibition of Neutral Endopeptidase activity was measured by using the displacement of [3H]HACBOGly from mouse kidney after 1 hour oral administration; parameters: scale not given: the % may be the effect or the level left; summary of the method: as §3
[8] = target: T2, Neprilysin (Mus musculus); experiment: Inhibition of Neutral Endopeptidase activity was measured by using the displacement of [3H]HACBOGly from mouse kidney after 2 hr oral administration; parameters: scale not given: the % may be the effect or the level left; summary of the method: as §3
[9] = target: T2, Neprilysin (Mus musculus); experiment: Inhibition of Neutral Endopeptidase activity was measured by using the displacement of [3H]HACBOGly from mouse kidney after 8 hr oral administration; parameters: scale not given: the % may be the effect or the level left; summary of the method: as §3
[10] = target: T2, Neprilysin (Mus musculus); experiment: Inhibition of Neutral Endopeptidase activity was measured by using the displacement of [3H]HACBOGly from mouse kidney after 16h oral administration; parameters: scale not given: the % may be the effect or the level left; summary of the method: as §3
[11] = target: T1, Angiotensin-converting enzyme (Mus musculus); experiment: In vivo inhibition of lung ACE was observed at 30 min after oral administration of the compound; format: organism-based; parameters: concentration or dose not given beside the values
Mus musculus [12] = experiment: Time course of the in vivo inhibition (percent of control) of lung ACE was observed at 30 min after oral administration of the compound; format: functional; parameters: scale not given: the % may be the effect or the level left
Mus musculus [13] = experiment: as §1; format: functional; summary of the method: as §2

Structure (SMILES) | inhibition [1] [%] | inhibition [2] [%] | Control (Mus musculus [3]) [%] | Control [4] [%] | Control [5] [%] | Control [6] [%] | Control [7] [%] | Control [8] [%] | Control [9] [%] | Control [10] [%] | Control [11] [%] | Control (Mus musculus [12]) [%] | Inhibition (Mus musculus [13]) [%]
CC(=O)SCC(C(=O)NCC(=O)OCc1ccccc1)C(C)c1ccccc1 (configuration not stated) | 43 | 36 | – | – | – | – | – | – | – | – | – | – | –
C[C@H](NC(=O)[C@@H](CSC(=O)C12CC3CC(CC(C3)C1)C2)[C@@H](C)c1ccccc1)C(=O)O | – | – | 54 | 37 | 100 | 42 | 100 | 100 | 94 | 10 | 72 | – | –
CC(=O)SCC(C(=O)N[C@@H](C)C(=O)OCc1ccccc1)C(C)c1ccccc1 (some centres not stated) | – | 54 | 46 | 2 | – | 21 | – | – | – | – | – | 41 | 44
